Bioassay records as filed in PubChem BioAssay.
A selection: hits, their analogues and other compounds. The true share with any hit is near 2.9%.
FAS TE block – blocks the thioesterase domain of human fatty acid synthase; recombinant FAS-TE, OMFH fluorogenic substrate, fluorescence endpoint; inhibition, % at 15 µM; 360,000 compounds, 0.67% hits; AID 602261;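 active = compounds whose normalised, plate-corrected inhibition of enzyme fluorescence in the single-dose primary screen is 50% or more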;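 also: 0% = DMSO with enzyme and 100% = substrate without enzyme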
NRP1-CendR mod – NRP-1/CendR interaction modulation | O14786 | FAM-RPARPAR peptide binding to NRP-1, fluorescence polarization | inhibition, % at 25 µM | 360,000 compounds, 0.85% hits | AID 602438;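 active = inhibition or corrected inhibition above about 18%, plus a signal ratio from 0.5 to 1.5, limit read from the data, passing the limit was not always enough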
CaV13 FRET inh – Primary screen for inhibitors of IQ motif and Ca2+-dependent inactivation inhibitor domain binding in CACNA1D, Förster resonance energy transfer in living cells, … | inhibition, % at 12.3 µM | HEK cells, CFP/YFP FRET ICDI-IQ, plate reader, 10 min; percent FRET-ratio fall versus neutral wells | 340,000 compounds, 0.098% hits;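 active = mean replicate inhibition of at least 30% and at least 1% of replicates passing that level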;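 also: 0% = median of the neutral control wells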
ADAM10 inh – inhibitors of human ADAM10; inhibition, % at 7 µM; recombinant ADAM10, EDANS/DABCYL FRET peptide cleavage, 3 h; 370,000 compounds, 0.62% hits;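 active = inhibition above a per-campaign cutoff equal to the mean of compounds falling between control-based bounds plus 3 SD, cut at about 20% in these data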;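 also: 0% = DMSO wells while the 100% control is not disclosed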
Arrestin-AP2 inh – human beta-arrestin and AP2 interaction inhibition | 340,000 compounds, 0.31% hits | inhibition, % at 10 µM | FITC-arrestin peptide / GST-AP2 beads, flow cytometry; AP2 beta2 appendage carries R879A mutation;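 active = inhibition above a set limit, near 3 SD of compounds lacking own fluorescence, cut at about 54% in these data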;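 also: plate controls were DMSO wells for no effect and 5 µM unlabelled arrestin peptide for full effect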
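test system = AP2 appendage R879A on GSH beads | buffer or medium = PBS plus Tween 20 (0.05%) and BSA (0.1%) | incubation = 12 min plus 1 h, RT | detection = bead flow cytometry, FITC channel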
ADAM17 inh – inhibits human ADAM17. recombinant ADAM17, EDANS/DABCYL FRET peptide cleavage. inhibition, % at 6.95 µM. P78536. AID 720648. 370,000 compounds, 0.83% hits;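 active = inhibition above the mean of compounds lying between control limits plus 3 SD, set per campaign, cut at about 8.5% in these data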;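 also: 0% = DMSO-only wells as the low control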
ADAM10 confirm – confirmation of inhibitors of human ADAM10 | ADAM10 QFRET peptide cleavage, EDANS fluorescence | inhibition, % at 6.95 µM | 2,100 compounds, 1% hits | shares compounds with ADAM10 inh | AID 743208;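 active = inhibition above about 20% chosen separately for each screening run, limit read from the data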;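 also: 0% = DMSO wells and 100% = marimastat wells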
ADAM17 ctr – counter-screen for ADAM10 exosite inhibitors: inhibitors of human ADAM17; inhibition, % at 6.95 µM; shares compounds with ADAM10 inh; AID 743214; 2,100 compounds, 0.5% hits; ADAM17 QFRET peptide cleavage, EDANS fluorescence;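 active = mean triplicate inhibition above the solvent-only control wells' mean plus 3 SD, cut at about 12% in these data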;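 also: 0% = DMSO wells and 100% = marimastat wells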
ADAM10 ctr – counter-screen for ADAM17 exosite inhibitors: inhibitors of human ADAM10; 2,900 compounds, 47% hits; shares compounds with ADAM17 inh; recombinant ADAM10, EDANS/DABCYL FRET peptide cleavage, 3 h; AID 743256; inhibition, % at 6.95 µM;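 active = mean inhibition over the triplicate runs exceeds the activity threshold set in the earlier primary screen, cut at about 20% in these data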;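 also: 0% = DMSO wells and 100% = marimastat wells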
ADAM17 confirm – human ADAM17 inhibition, confirmation; shares compounds with ADAM17 inh; recombinant ADAM17, EDANS/DABCYL QFRET peptide cleavage; inhibition, % at 6.95 µM; 2,900 compounds, 65% hits; AID 743257;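 active = mean inhibition across replicates above the hit cutoff set in the primary screen, cut at about 8.5% in these data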;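 also: 0% = DMSO wells and 100% = marimastat wells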
Active calls of the source: *.

Screening C[C@H](NC(=O)c1nc[nH]c1C(=O)NC(c1ccccc1)c1ccccc1)C(=O)OC(C)(C)C returned FAS TE block 26.1, NRP1-CendR mod 13.0, CaV13 FRET inh -9.4, ADAM10 inh 24.4*, Arrestin-AP2 inh 3.1, ADAM17 inh 13.6*, ADAM10 confirm 3.5, ADAM17 ctr 2.3, ADAM10 ctr 43.1* and ADAM17 confirm 24.0*.
For COc1ccccc1-c1nnc2n1N=C(c1ccc3c(c1)OCO3)CS2 the results were ADAM10 inh 11.2 and ADAM17 inh 1.6.
`CCCCC[C@H](C)N1C[C@@H](COCc2ccccc2)Oc2cc(N3CCC[C@H]3C(N)=O)ccc2S1(=O)=O` gave FAS TE block 23.4, NRP1-CendR mod 13.1, CaV13 FRET inh -8.1, ADAM10 inh 22.5*, ADAM17 inh 11.3*, ADAM10 confirm 9.6, ADAM17 ctr 2.4, ADAM10 ctr 38.5* and ADAM17 confirm 23.0*.
For O=S(=O)(c1ccc(NC(=S)NCCC(c2ccccc2)c2ccccc2)cc1)N1CCOCC1 the results were FAS TE block 29.6, NRP1-CendR mod 6.6, CaV13 FRET inh -4.2, ADAM10 inh 20.6*, ADAM17 inh 14.6*, ADAM10 confirm 10.6, ADAM17 ctr 3.7, ADAM10 ctr 30.6* and ADAM17 confirm 17.5*.
For COc1cc2c(cc1OC)C(COc1ccc3c(C)cc(=O)oc3c1)N(C(=O)c1ccco1)CC2 (centres undefined) the results were FAS TE block 17.7, NRP1-CendR mod 0.8, CaV13 FRET inh -6.3, ADAM10 inh -9.3, Arrestin-AP2 inh 5.8 and ADAM17 inh -3.5.
Screening Cc1ccc([C@H]2C[C@H](O)[C@@H](n3cc(C4CC4)nn3)CN2Cc2cccs2)cc1 returned FAS TE block 25.4, NRP1-CendR mod -12.8, CaV13 FRET inh -3.7, ADAM10 inh -0.7 and ADAM17 inh 5.0.
For O=[N+]([O-])c1ccc(S(=O)(=O)Nc2ccc(-c3csc(-c4ccccc4)n3)cc2)cc1 the results were ADAM10 inh 34.4*, ADAM17 inh 17.3*, ADAM10 confirm 12.3, ADAM17 ctr 4.0, ADAM10 ctr 33.6* and ADAM17 confirm 16.8*.
CCOC(=O)C1=C(C)NC(SCC(=O)OC)=C(C#N)C1c1ccc(C(=O)OC)cc1 (centres undefined) was read as FAS TE block 16.3, NRP1-CendR mod -11.7, CaV13 FRET inh -1.8, ADAM10 inh -8.3, Arrestin-AP2 inh 42.3 and ADAM17 inh -1.2.
`CCc1nc2ccc(C(=O)NCc3ccc4c(c3)OCO4)cn2c1N(C)Cc1ccc(OC)cc1` gave FAS TE block 14.6, NRP1-CendR mod -1.7, CaV13 FRET inh -5.3, ADAM10 inh 29.7*, ADAM17 inh 18.7*, ADAM10 confirm 4.1, ADAM17 ctr 1.2, ADAM10 ctr 23.9* and ADAM17 confirm 14.8*.
COCCCn1c(SCC(=O)NC2CCCCC2)nnc1-c1ccncc1 was read as FAS TE block -7.9, NRP1-CendR mod -16.3, CaV13 FRET inh -5.5, ADAM10 inh -9.3, Arrestin-AP2 inh 5.9 and ADAM17 inh -3.0.
